Assay results as given in ChEMBL document CHEMBL3414559, “Novel C-4 heteroaryl 13-cis-retinamide Mnk/AR degrading agents inhibit cell proliferation and migration and induce apoptosis in human breast and prostate cancer cells and suppress growth of MDA-MB-231 human breast and CWR22Rv1 human prostate tumor xenografts in mice” (J Med Chem, 2015).
Activity calls are given as the source filed them. No cut-off for these calls is given here.

Assays:
MCF7 [1] = experiment: Induction of apoptosis in human MCF7 cells assessed as increase in c-PARP formation at 0.63 uM to 20 uM after 24 hrs by SDS-PAGE and Western blotting method; type: functional, cell-based
In short: (§1)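 Breast cancer cells in RPMI 1640 with 10% FBS treated 24 h at indicated concentrations, DMSO vehicle control; equal protein loaded on SDS–PAGE and immunoblotted for Mnk1, Mnk2, peIF4E, eIF4E and cleaved PARP; blots reprobed for GAPDH as loading control.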

LNCaP = experiment: Reduction in Mnk1 protein expression in human LNCAP cells at 0.6 uM to 20 uM after 24 hrs by SDS-PAGE and Western blotting method; type: functional, cell-based
In short: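 LNCaP cells (RPMI 1640, 10% FBS) exposed 24 h to 0.6–20 μM, DMSO vehicle control; equal protein on SDS–PAGE, immunoblotted for fAR, Mnk1/2, peIF4E, cyclin D1 and cleaved PARP; β-actin reprobe for loading.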

MCF7 [2] = experiment: Reduction in peIF4E protein expression in human MCF7 cells at 0.63 uM to 20 uM after 24 hrs by SDS-PAGE and Western blotting method; type: functional, cell-based
In short: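 MCF-7, MDA-MB-231 and MDA-MB-468 cells, kept in RPMI 1640 with 10% FBS, were exposed for 24 h to a range of concentrations, with DMSO vehicle controls. Equal protein from lysates was separated by SDS–PAGE and probed for Mnk1, Mnk2, peIF4E, eIF4E and cPARP. GAPDH reprobing served as loading control.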

MDA-MB-231 [3] = experiment: Effect on total eIF4E protein expression in human MDA-MB-231 cells at 0.63 uM to 20 uM after 24 hrs by SDS-PAGE and Western blotting method; type: functional, cell-based; in short: as §1
[4] = Growth inhibition of human PC3 cells by MTT assay; type: functional; details: PC-3
In short: (§2)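 Cells grown in RPMI 1640 with 10% FBS, plated at 2500 cells/well, treated across a dose range; growth read by MTT. GI50 taken from dose–response curves by nonlinear regression, at least three independent experiments.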

MDA-MB-231 [5] = experiment: Antitumor activity against human MDA-MB-231 cells xenografted in nude mouse assessed as reduction in Mnk1/2 protein expression at 20 mg/kg, ip dosed once daily for 5 days per week for 28 days by SDS-PAGE and Western blotting method
MDA-MB-231 [6] = experiment: Growth inhibition of human MDA-MB-231 cells by MTT assay; type: functional; in short: as §2
MCF7 [7] = experiment: Effect on total eIF4E protein expression in human MCF7 cells at 0.63 uM to 20 uM after 24 hrs by SDS-PAGE and Western blotting method; type: functional, cell-based; in short: as §1
MCF7 [8] = experiment: Growth inhibition of human MCF7 cells by MTT assay; type: functional; in short: as §2
PC-3 = experiment: Inhibition of cell migration of human PC3 cells at 5 uM after 24 hrs by wound healing assay; type: functional, cell-based
In short: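 Cells (5 × 10⁵ per well) grown to confluence, monolayer scratched at time zero, then exposed to 5 μM for 24 h; initial and final wounds photographed at 100×.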

MDA-MB-231 [9] = experiment: Reduction in Mnk1 protein expression in human MDA-MB-231 cells at 0.63 uM to 20 uM after 24 hrs by SDS-PAGE and Western blotting method; type: functional, cell-based; in short: as §1
MDA-MB-468 [10] = experiment: Effect on total eIF4E protein expression in human MDA-MB-468 cells at 0.63 uM to 20 uM after 24 hrs by SDS-PAGE and Western blotting method; type: functional, cell-based; in short: as §1
MDA-MB-231 [11] = experiment: Antitumor activity against human MDA-MB-231 cells xenografted in nude mouse assessed as increase in Bax protein expression at 20 mg/kg, ip dosed once daily for 5 days per week for 28 days by SDS-PAGE and Western blotting method
[12] = Growth inhibition of human SKBR3 cells by MTT assay; type: functional; details: SK-BR-3; in short: as §2
MDA-MB-231 [13] = experiment: Antitumor activity against human MDA-MB-231 cells xenografted in nude mouse assessed as reduction in Bcl2 protein expression at 20 mg/kg, ip dosed once daily for 5 days per week for 28 days by SDS-PAGE and Western blotting method
MDA-MB-231 [14] = experiment: Antitumor activity against human MDA-MB-231 cells xenografted in SCID mouse assessed as tumor growth at 20 mg/kg, ip dosed once daily for 5 days per week for 28 days; type: functional; details: route intraperitoneal, in the assay text read “athymic nude mouse” for “SCID mouse”
In short: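 Athymic nude female mice with subcutaneous MDA-MB-231 tumors (10 × 10⁶ cells; ~100 mm³ at randomization, n = 6/group) dosed ip once daily, 5 days/week for 28 days, in 40% β-cyclodextrin/ddH₂O; vehicle controls. %T/C computed as median tumor volume treated vs control at day 28 × 100. Body weight monitored.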

MDA-MB-468 [15] = experiment: Induction of apoptosis in human MDA-MB-468 cells assessed as increase in c-PARP formation at 0.63 uM to 20 uM after 24 hrs by SDS-PAGE and Western blotting method; type: functional, cell-based; in short: as §1
[16] = target: T1, Androgen receptor (Homo sapiens) (UniProt P10275); details: LNCaP, at 10 µM
T1 sequence (whole entry): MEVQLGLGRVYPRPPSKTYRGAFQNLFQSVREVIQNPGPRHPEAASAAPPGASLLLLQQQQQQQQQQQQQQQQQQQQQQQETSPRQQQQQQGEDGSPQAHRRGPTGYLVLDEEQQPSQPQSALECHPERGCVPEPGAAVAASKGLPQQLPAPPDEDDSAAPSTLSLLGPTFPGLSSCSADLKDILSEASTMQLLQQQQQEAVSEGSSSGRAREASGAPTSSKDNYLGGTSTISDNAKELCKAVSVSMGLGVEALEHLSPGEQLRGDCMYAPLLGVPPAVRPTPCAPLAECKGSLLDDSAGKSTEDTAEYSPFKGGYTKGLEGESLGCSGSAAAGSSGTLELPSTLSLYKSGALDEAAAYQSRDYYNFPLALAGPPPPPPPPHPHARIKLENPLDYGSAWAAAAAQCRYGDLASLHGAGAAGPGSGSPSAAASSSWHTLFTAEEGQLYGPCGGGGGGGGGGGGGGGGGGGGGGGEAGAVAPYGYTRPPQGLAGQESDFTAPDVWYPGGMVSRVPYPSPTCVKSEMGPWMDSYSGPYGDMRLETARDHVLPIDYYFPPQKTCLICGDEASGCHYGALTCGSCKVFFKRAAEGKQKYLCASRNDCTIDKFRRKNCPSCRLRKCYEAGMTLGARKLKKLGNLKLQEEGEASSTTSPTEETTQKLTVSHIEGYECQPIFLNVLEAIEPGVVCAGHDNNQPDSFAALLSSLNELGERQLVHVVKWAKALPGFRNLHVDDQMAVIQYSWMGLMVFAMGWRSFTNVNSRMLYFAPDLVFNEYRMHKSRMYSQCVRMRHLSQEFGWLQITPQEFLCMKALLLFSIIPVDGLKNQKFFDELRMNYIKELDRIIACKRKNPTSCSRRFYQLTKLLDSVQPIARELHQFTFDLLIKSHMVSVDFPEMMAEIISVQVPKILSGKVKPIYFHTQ

| GI50 (MDA-MB-231 [6]) [µM] | GI50 (MCF7 [8]) [µM] | inhibition [16] | Structure (SMILES) | Activity (MCF7 [1]) | inhibition (LNCaP) | inhibition (MCF7 [2]) | Activity (MDA-MB-231 [3]) | GI50 [4] [µM] | Activity (MDA-MB-231 [5]) | Activity (MCF7 [7]) | inhibition (PC-3) | inhibition (MDA-MB-231 [9]) | Activity (MDA-MB-468 [10]) | Activity (MDA-MB-231 [11]) | GI50 [12] [µM] | Activity (MDA-MB-231 [13]) | T/C (MDA-MB-231 [14]) [%] | Activity (MDA-MB-468 [15]) |
| --- | --- | --- | --- | --- | --- | --- | --- | --- | --- | --- | --- | --- | --- | --- | --- | --- | --- | --- |
| 8.51 | 5.49 | Active | CC1=C(/C=C/C(C)=C/C=C/C(C)=C\C(=O)Nc2cccc(F)c2)C(C)(C)CCC1n1ccnc1 (stereo unspecified) | Dose-dependent effect | Dose-dependent effect | Dose-dependent effect | inactive | 5.62 | Active | inactive | Active | Dose-dependent effect | inactive | Active | 17 | Active | 14.6 | Dose-dependent effect |
| 2.23 | 0.16 | Active | CC1=C(/C=C/C(C)=C/C=C/C(C)=C\C(=O)NCc2ccc(O)cc2)C(C)(C)CCC1n1ccnc1 (stereo unspecified) | Dose-dependent effect | Dose-dependent effect | Dose-dependent effect | inactive | 3.54 | Active | inactive | Active | Dose-dependent effect | inactive | Active | 2.45 | Active | 14.6 | Dose-dependent effect |
